Read-outs that look alike come from different tables or passages of the source.
Experiments:
Type in all cases: biochemical
[1] = biological target: T1, LmLuc (Luciola mingrelica luciferase) (Luciola mingrelica, UniProt Q26304); assay: luminescence inhibition, 1536-well CRC; settings: read-out: % inhibition at 57 μM (inactive)
T1 sequence (Q26304 1-548): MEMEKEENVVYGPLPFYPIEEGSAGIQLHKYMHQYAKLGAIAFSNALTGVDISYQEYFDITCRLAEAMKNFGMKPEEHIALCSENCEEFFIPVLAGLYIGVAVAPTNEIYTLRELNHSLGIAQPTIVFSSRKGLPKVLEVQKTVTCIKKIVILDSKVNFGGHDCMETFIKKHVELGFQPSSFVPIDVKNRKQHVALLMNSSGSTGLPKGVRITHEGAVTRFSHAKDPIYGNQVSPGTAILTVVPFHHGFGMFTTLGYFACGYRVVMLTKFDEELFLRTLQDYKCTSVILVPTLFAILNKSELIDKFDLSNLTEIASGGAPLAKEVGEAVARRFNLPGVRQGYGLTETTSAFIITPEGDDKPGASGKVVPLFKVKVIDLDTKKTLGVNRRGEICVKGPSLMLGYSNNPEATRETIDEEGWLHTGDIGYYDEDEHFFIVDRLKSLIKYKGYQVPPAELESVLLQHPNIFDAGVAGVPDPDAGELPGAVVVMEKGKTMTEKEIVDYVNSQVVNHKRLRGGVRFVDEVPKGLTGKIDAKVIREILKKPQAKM

[2] = biological target: T2, RLuc (Renilla reniformis luciferase) (Renilla reniformis, UniProt P27652); assay: luminescence inhibition, 1536-well CRC
T2 sequence (P27652 1-311): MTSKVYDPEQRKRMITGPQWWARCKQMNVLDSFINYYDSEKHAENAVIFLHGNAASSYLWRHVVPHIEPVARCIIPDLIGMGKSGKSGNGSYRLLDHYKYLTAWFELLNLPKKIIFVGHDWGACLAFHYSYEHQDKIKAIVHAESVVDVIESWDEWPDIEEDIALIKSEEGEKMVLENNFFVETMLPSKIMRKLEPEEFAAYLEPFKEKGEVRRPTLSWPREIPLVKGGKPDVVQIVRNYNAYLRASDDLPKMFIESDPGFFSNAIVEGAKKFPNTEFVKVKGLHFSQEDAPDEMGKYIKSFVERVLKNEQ
Summary of the method: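 Renilla reniformis luciferase in 1536-well format with 5 μM coelenterazine as substrate. Luminescence is measured over a test-compound concentration series. IC50 is taken from the fitted concentration-response curve and given as mean ±SD of at least 4 determinations.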

[3] = biological target: T3, FLuc (Photinus pyralis luciferase) (Photinus pyralis, UniProt P08659); assay: luminescence inhibition, 1536-well CRC; settings: read-out: % inhibition at 57 μM (inactive)
T3 sequence (P08659 whole entry): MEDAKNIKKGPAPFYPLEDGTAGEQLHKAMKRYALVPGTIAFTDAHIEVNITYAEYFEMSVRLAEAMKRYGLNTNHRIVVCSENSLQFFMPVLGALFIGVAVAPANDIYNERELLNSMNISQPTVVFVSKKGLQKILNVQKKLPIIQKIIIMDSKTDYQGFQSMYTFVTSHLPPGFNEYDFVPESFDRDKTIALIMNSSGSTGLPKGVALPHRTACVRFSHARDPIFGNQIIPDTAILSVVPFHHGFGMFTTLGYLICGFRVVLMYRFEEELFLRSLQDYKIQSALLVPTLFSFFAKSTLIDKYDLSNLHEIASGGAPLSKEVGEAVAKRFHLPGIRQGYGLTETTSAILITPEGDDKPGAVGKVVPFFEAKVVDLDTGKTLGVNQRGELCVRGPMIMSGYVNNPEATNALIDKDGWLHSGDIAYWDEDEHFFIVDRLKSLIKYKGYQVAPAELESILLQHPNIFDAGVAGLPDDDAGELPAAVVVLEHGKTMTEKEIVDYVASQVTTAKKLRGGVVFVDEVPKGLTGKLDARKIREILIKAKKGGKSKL

[4] = biological target: T4, VLuc (Vibrio fischeri luciferase) (Aliivibrio fischeri, UniProt P19907); assay: luminescence inhibition, 1536-well CRC, FMN reductase-coupled; settings: read-out: VLuc; 0.1 M sodium phosphate pH 7.0, 0.005% decanal, 0.1 mM NADH, 2 μM FMN, 0.1% BSA; partially purified enzyme
T4 sequence (P19907 1-354): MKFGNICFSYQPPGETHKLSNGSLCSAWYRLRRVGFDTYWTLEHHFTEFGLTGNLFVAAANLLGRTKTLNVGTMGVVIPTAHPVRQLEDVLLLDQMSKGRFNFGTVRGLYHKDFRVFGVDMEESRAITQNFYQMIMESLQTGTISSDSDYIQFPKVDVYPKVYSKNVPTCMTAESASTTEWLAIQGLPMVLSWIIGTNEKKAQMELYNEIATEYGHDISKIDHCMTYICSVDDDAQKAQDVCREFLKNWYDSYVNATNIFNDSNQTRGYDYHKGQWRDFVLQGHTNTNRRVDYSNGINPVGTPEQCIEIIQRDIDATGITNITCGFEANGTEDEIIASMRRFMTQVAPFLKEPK
T4 sequence (P19908 1-326 partner): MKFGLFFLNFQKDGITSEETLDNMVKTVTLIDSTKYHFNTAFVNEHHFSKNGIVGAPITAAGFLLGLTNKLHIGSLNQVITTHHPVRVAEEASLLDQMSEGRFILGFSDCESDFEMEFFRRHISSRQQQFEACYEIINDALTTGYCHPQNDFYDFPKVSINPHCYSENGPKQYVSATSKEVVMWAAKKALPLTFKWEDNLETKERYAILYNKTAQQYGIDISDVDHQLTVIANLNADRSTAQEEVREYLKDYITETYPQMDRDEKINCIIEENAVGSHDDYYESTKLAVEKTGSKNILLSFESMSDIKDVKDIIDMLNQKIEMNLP

[5] = biological target: T1, LmLuc (Luciola mingrelica luciferase); assay: luminescence inhibition, 1536-well CRC
Summary of the method: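 Luciola mingrelica luciferase at 5 nM final in 1536-well format, run by the same protocol as the Photinus enzyme with 10 μM D-luciferin and 10 μM ATP. Luminescence is read over a test-compound titration. IC50 comes from curve fitting and is given as mean ±SD of at least 4 determinations.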

[6] = biological target: T3, FLuc (Photinus pyralis luciferase); assay: luminescence inhibition, 1536-well CRC
Summary of the method: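 Purified wild-type Photinus pyralis luciferase in 1536-well format, with 10 μM D-luciferin and 10 μM ATP as substrates. Luminescence is read across a concentration titration of test compound. IC50 comes from the fitted concentration-response curve and is given as mean ±SD of at least 4 determinations.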

[7] = biological target: T2, RLuc (Renilla reniformis luciferase); assay: luminescence inhibition, 1536-well CRC; settings: read-out: % inhibition at 57 μM (inactive)
[8] = read-out: LmLuc, 10 μM D-luciferin and ATP, 5 nM enzyme
[9] = read-out: FLuc, 10 μM D-luciferin and ATP

Compound	IC50 [4] [µM]	IC50 [5, 8] [µM]	IC50 [6, 9] [nM]	other results
COC(=O)[C@@]1(Cc2ccc(O)c(CC=C(C)C)c2)OC(=O)C(O)=C1c1ccc(O)cc1 [compound 10, butyrolactone I]				inhibition at 57 µM [1]: < 20%; IC50 [2]: > 57 µM; inhibition at 57 µM [3]: < 20%
CC(C)(O)[C@H]1Cc2cc(/C=C3\OC(=O)C(c4ccc5c(c4)C[C@H](C(C)(C)O)O5)=C3O)ccc2O1 [compound 5, aspulvinone J-CR]	6.5 ± 3.3	0.1 ± 0.03		IC50 ([2]; read-out: RLuc, 5 μM coelenterazine): > 57 µM
benzofuran [compound 12]		14.8 ± 2.8	18600 ± 8800	
aspulvinone I-CR [compound 4]	12 ± 2.3	0.5 ± 0.2	720 ± 400	
aspulvinone F [compound 2]		2.5 ± 0.5	3600 ± 1500	IC50 ([2]; read-out: Ultra, 5 μM coelenterazine): > 57 µM
COC(=O)[C@]1(Cc2ccc(O)c(CC3OC3(C)C)c2)OC(=O)C(O)=C1c1ccc(O)cc1 (stereo partly drawn) [compound 11, butyrolactone III]				inhibition at 57 µM [1]: < 20%; inhibition at 57 µM [7]: < 20%; inhibition at 57 µM [3]: < 20%
O=C1O/C(=C\c2ccc(O)cc2)C(O)=C1c1ccc(O)cc1 [compound 1, aspulvinone E]	> 57			IC50 [5]: 3.6 ± 1.1 µM; inhibition at 57 µM [7]: < 20%; IC50 [6]: 1400 ± 1600 nM
aspulvinone M-CR [compound 8]	18 ± 8	5.3 ± 5.9	1700 ± 1600	

Source: PMC3225805 (Chemistry & biology, 2011)
